Assays:
[1] = test system: Cerebellum; assay: Drug uptake in CD1 mouse cerebellum at 5 to 7 mBq, iv after 60 mins; assay type: ADME, organism-based; conditions: in vivo, 1 h
Procedure, shortened: (§1)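 Male CD-1 mice (23-28 g). [11C]radioligand given into a lateral tail vein at […], specific radioactivity ~150 GBq/μmol, in 0.2 mL saline. Mice killed by cervical dislocation at several times after injection. Organs and brain regions dissected on ice, weighed and γ-counted against injectate standards. Uptake given as %ID/g tissue, mean ± SD, n=3.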

[2] = test system: Brain; assay: Drug uptake in CD1 mouse brain at 5 to 7 mBq, iv; assay type: ADME, organism-based; conditions: in vivo; procedure, shortened: as §1
[3] = test system: Spleen; assay: Drug uptake in CD1 mouse spleen at 5 to 7 mBq, iv; assay type: ADME, organism-based; conditions: in vivo; procedure, shortened: as §1
[4] = test system: Heart; assay: Drug uptake in CD1 mouse heart at 5 to 7 mBq, iv; assay type: ADME, organism-based; conditions: in vivo; procedure, shortened: as §1
[5] = test system: Liver; assay: Drug uptake in CD1 mouse liver at 5 to 7 mBq, iv; assay type: ADME, organism-based; conditions: in vivo; procedure, shortened: as §1
[6] = test system: Kidney; assay: Drug uptake in CD1 mouse kidney at 5 to 7 mBq, iv; assay type: ADME, organism-based; conditions: in vivo; procedure, shortened: as §1
[7] = test system: Intestine; assay: Drug uptake in CD1 mouse intestine at 5 to 7 mBq, iv; assay type: ADME, organism-based; conditions: in vivo; procedure, shortened: as §1
[8] = test system: Hippocampus; assay: Drug uptake in CD1 mouse hippocampus at 5 to 7 mBq, iv after 60 mins; assay type: ADME, organism-based; conditions: in vivo, 1 h; procedure, shortened: as §1
[9] = test system: Cortex; assay: Drug uptake in CD1 mouse cortex at 5 to 7 mBq, iv after 60 mins; assay type: ADME, organism-based; conditions: in vivo, 1 h; procedure, shortened: as §1
[10] = Drug uptake in CD1 mouse brainstem at 5 to 7 mBq, iv after 60 mins; assay type: ADME, organism-based; conditions: in vivo, 1 h; procedure, shortened: as §1
[11] = Drug uptake in LPS-stimulated CD1 mouse brainstem at 5 to 7 mBq, iv administered 5 days post LPS challenge; assay type: ADME, organism-based; conditions: read-out: Drug uptake
Procedure, shortened: (§2)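 Male CD1 mice given LPS (strain O111:B4, 5 mg/kg in saline, i.p.) 5 days before study. [11C]radioligand ([…], ~150 GBq/μmol, 0.2 mL saline) injected into the tail vein. Mice killed at 60 min and brain regions dissected and γ-counted. Uptake given as %ID/g tissue and as blood-normalized %ID/g tissue × body weight (kg). Mean ± SD, n=3.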

[12] = test system: Hippocampus; assay: Drug uptake in LPS-stimulated CD1 mouse hippocampus at 5 to 7 mBq, iv administered 5 days post LPS challenge; assay type: ADME, organism-based; conditions: in vivo, 120 h; procedure, shortened: as §2
[13] = test system: Cerebellum; assay: Drug uptake in LPS-stimulated CD1 mouse cerebellum at 5 to 7 mBq, iv administered 5 days post LPS challenge; assay type: ADME, organism-based; conditions: in vivo, 120 h; procedure, shortened: as §2
[14] = test system: Cortex; assay: Drug uptake in LPS-stimulated CD1 mouse cortex at 5 to 7 mBq, iv administered 5 days post LPS challenge; assay type: ADME, organism-based; conditions: in vivo, 120 h; procedure, shortened: as §2
[15] = test system: Brain; assay: Drug uptake in LPS-stimulated CD1 mouse brain at 5 to 7 mBq, iv administered 5 days post LPS challenge; assay type: ADME, organism-based; conditions: in vivo, 120 h; procedure, shortened: as §2
[16] = Drug uptake in LPS-stimulated CD1 mouse brainstem at 5 to 7 mBq, iv in presence of AM630; assay type: ADME, organism-based; conditions: in vivo
Procedure, shortened: (§3)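 Blocking study in male CD1 mice, either controls or LPS-treated (5 mg/kg LPS O111:B4 i.p., 5 days earlier). AM630 (3 mg/kg) or GW405833 (2 mg/kg) was given s.c. in 0.1 mL DMSO; vehicle controls received DMSO alone. [11C]radioligand ([…], ~150 GBq/μmol) was injected i.v. 30 min later. Tissues harvested at 60 min and γ-counted. Mean ± SD, n=3.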

[17] = target: Cannabinoid receptor 2 (Homo sapiens, UniProt P34972); assay: Agonist activity at CB2 receptor; assay type: functional
[18] = test system: Hippocampus; assay: Drug uptake in LPS-stimulated CD1 mouse hippocampus at 5 to 7 mBq, iv in presence of AM630; assay type: ADME, organism-based; conditions: in vivo; procedure, shortened: as §3
[19] = test system: Brain; assay: Drug uptake in LPS-stimulated CD1 mouse brain at 5 to 7 mBq, iv in presence of AM630; assay type: ADME, organism-based; conditions: in vivo; procedure, shortened: as §3
[20] = test system: Cortex; assay: Drug uptake in LPS-stimulated CD1 mouse cortex at 5 to 7 mBq, iv in presence of AM630; assay type: ADME, organism-based; conditions: in vivo; procedure, shortened: as §3
[21] = test system: Cerebellum; assay: Drug uptake in LPS-stimulated CD1 mouse cerebellum at 5 to 7 mBq, iv in presence of AM630; assay type: ADME, organism-based; conditions: in vivo; procedure, shortened: as §3
[22] = Ratio of drug uptake in brain to blood in LPS-stimulated CD1 mouse at 5 to 7 mBq, iv; assay type: ADME, tissue-based; procedure, shortened: as §2
[23] = test system: Brain; assay: Drug uptake in CD1 mouse brain at 5 to 7 mBq, iv in presence of AM630; assay type: ADME, organism-based; conditions: in vivo; procedure, shortened: as §3
[24] = test system: Brain; assay: Drug uptake in CD1 mouse brain at 5 to 7 mBq, iv in presence of GW-405833; assay type: ADME, organism-based; conditions: in vivo; procedure, shortened: as §3
[25] = test system: Brain; assay: Drug uptake in LPS-stimulated CD1 mouse brain at 5 to 7 mBq, iv administered 5 days post LPS challenge measured after 3 mins; assay type: ADME, organism-based; conditions: in vivo, 0.05 h
Procedure, shortened: (§4)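 Dynamic small-animal PET of an LPS-5-day-treated and a control CD1 mouse. Both were injected simultaneously via the tail vein with [11C]radioligand (~3000 mCi/μmol) and imaged for 90 min in 28 frames. Images reconstructed by 2D OSEM after scatter subtraction. Whole-brain ROIs drawn on mean images gave time-SUV curves.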

[26] = test system: Brain; assay: Drug uptake in CD1 mouse brain at 5 to 7 mBq, iv after 3 mins; assay type: ADME, organism-based; conditions: in vivo, 0.05 h; procedure, shortened: as §4
[27] = test system: Cerebellum; assay: Drug uptake in APPswe/PS1dE9 mouse cerebellum at 5 to 7 mBq, iv; assay type: ADME, organism-based; conditions: in vivo
Procedure, shortened: (§5)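 Female APPswe/PS1dE9 bigenic mice (line 85, C57Bl/6J background), 18 months old. [11C]radioligand given into a lateral tail vein at […], specific radioactivity ~150 GBq/μmol, in 0.2 mL saline. Mice killed by cervical dislocation at 60 min. Brain regions dissected on ice, weighed and γ-counted against injectate standards. Uptake expressed as blood-normalized %ID/g tissue × body weight (kg).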

[28] = Drug uptake in APPswe/PS1dE9 mouse brainstem at 5 to 7 mBq, iv; assay type: ADME, tissue-based; conditions: in vivo; procedure, shortened: as §5
[29] = test system: Cortex; assay: Drug uptake in APPswe/PS1dE9 mouse cortex at 5 to 7 mBq, iv; assay type: ADME, organism-based; conditions: in vivo; procedure, shortened: as §5
[30] = test system: Brain; assay: Drug uptake in APPswe/PS1dE9 mouse brain at 5 to 7 mBq, iv; assay type: ADME, organism-based; conditions: in vivo; procedure, shortened: as §5
[31] = test system: Spleen; assay: Drug uptake in CD1 mouse spleen at 5 to 7 mBq, iv after 60 mins in presence of AM630; assay type: ADME, organism-based; conditions: in vivo, 1 h; procedure, shortened: as §3

Cannabinoid receptor 2, sequence (P34972 whole entry): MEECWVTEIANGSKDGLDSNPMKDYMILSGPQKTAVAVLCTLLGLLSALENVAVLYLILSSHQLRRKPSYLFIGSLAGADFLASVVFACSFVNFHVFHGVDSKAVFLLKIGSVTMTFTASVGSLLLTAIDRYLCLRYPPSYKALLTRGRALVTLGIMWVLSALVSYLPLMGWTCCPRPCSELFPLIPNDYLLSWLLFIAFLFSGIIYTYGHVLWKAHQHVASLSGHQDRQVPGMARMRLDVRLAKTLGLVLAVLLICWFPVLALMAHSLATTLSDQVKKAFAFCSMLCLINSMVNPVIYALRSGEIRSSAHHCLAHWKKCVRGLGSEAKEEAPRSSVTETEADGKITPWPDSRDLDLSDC

Q: With `Cc1s/c(=N\C(=O)C2C(C)(C)C2(C)C)n(CCO[11CH3])c1C` as the compound, how does the Drug uptake [1] read?
A: The Drug uptake was 0.3 % ID/g.

Q: And the Drug uptake [2]?
A: The Drug uptake was 0.3 % ID/g.

Q: And the Drug uptake [3]?
A: The Drug uptake was 1.3 % ID/g.

Q: What about the Drug uptake [4] of the same compound?
A: The Drug uptake was 0.7 % ID/g.

Q: What about the Drug uptake [5] of the same compound?
A: Its Drug uptake is 4.9 % ID/g.

Q: What about the Drug uptake [6] of the same compound?
A: The Drug uptake was 2.2 % ID/g.

Q: What about the Drug uptake [7] of the same compound?
A: The Drug uptake was 1.5 % ID/g.

Q: What about the Drug uptake [8] of the same compound?
A: Its Drug uptake is 0.3 % ID/g.

Q: What about the Drug uptake [9] of the same compound?
A: The Drug uptake was 0.3 % ID/g.

Q: And the Drug uptake [10]?
A: Its Drug uptake is 0.3 % ID/g.

Q: What about the tissue uptake at 120 h [11] of the same compound?
A: The tissue uptake at 120 h was 2.1 %ID/g.

Q: And the Drug uptake [12]?
A: The Drug uptake was 1.9 % ID/g.

Q: And the Drug uptake [13]?
A: Its Drug uptake is 1.8 % ID/g.

Q: What about the Drug uptake [14] of the same compound?
A: Its Drug uptake is 1.7 % ID/g.

Q: What about the Drug uptake [15] of the same compound?
A: Its Drug uptake is 1.5 % ID/g.

Q: And the Drug uptake [16]?
A: Its Drug uptake is “Not Active”.

Q: What about the Ki [17] of the same compound?
A: The Ki was 0.7 nM.

Q: And the Drug uptake [18]?
A: Its Drug uptake is “Not Active”.

Q: What about the Drug uptake [19] of the same compound?
A: The Drug uptake was “Not Active”.

Q: And the Drug uptake [20]?
A: Its Drug uptake is “Not Active”.

Q: What about the Drug uptake [21] of the same compound?
A: Its Drug uptake is “Not Active”.

Q: And the Kp [22]?
A: The Kp was 3.3.

Q: What about the Drug uptake [23] of the same compound?
A: Its Drug uptake is “Not Active”.

Q: What about the Drug uptake [24] of the same compound?
A: The Drug uptake was “Not Active”.

Q: What about the SUV [25] of the same compound?
A: Its SUV is 2.3.

Q: And the SUV [26]?
A: Its SUV is 0.5.

Q: And the Drug uptake [27]?
A: The Drug uptake was “Not Active”.

Q: And the Drug uptake [28]?
A: Its Drug uptake is “Not Active”.

Q: What about the Drug uptake [29] of the same compound?
A: Its Drug uptake is “Not Active”.

Q: What about the Drug uptake [30] of the same compound?
A: The Drug uptake was “Not Active”.

Q: And the Drug uptake [31]?
A: The Drug uptake was “Not Active”.

— ChEMBL document CHEMBL1250427, “Synthesis and biodistribution of [11C]A-836339, a new potential radioligand for PET imaging of cannabinoid type 2 receptors (CB2)” (Bioorg Med Chem, 2010)
